Values after ≈ are worked out from the molar mass of the structure shown.
Tests used:
Escherichia coli = experiment: Antibacterial activity against Escherichia coli ATCC 25922; assay type: functional; conditions: for MIC: Escherichia coli, ATCC 25922
How it was run: (§1)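 MIC by serial dilution in Mueller-Hinton broth tubes, pH adjusted to 5.0 with phosphate buffer. A standardized bacterial suspension was inoculated and incubated 16-18 h at 37 °C, and MIC was read as the lowest concentration with no visible growth. Zones were also measured in agar wells on seeded plates, with compounds in DMSO and a DMSO control, triplicate plates, 37 °C for 3-4 days.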

Klebsiella pneumoniae = experiment: Antibacterial activity against Klebsiella pneumoniae; assay type: functional; conditions: for MIC: Klebsiella pneumoniae; how it was run: as §1
Trichophyton benhamiae = experiment: Antifungal activity against Trichophyton mentagrophytes; assay type: functional, Arthroderma benhamiae; conditions: for MIC: Trichophyton benhamiae
How it was run: (§2)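 Agar-well diffusion on Sabouraud agar at pH 5.7. Plates were lawned with a saline spore suspension (one loopful in 3 ml), decanted and dried 1 h at 37 °C. Compounds in DMSO went into punched wells, with a DMSO solvent control. Plates were run in triplicate and kept at 37 °C for 3-4 days, with inhibition-zone diameter as read-out.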

Pseudomonas aeruginosa = experiment: Antibacterial activity against Pseudomonas aeruginosa ATCC 27853; assay type: functional; conditions: for MIC: Pseudomonas aeruginosa, ATCC 27853; how it was run: as §1
Talaromyces marneffei = experiment: Antifungal activity against Penicillium marneffei; assay type: functional; conditions: for MIC: Talaromyces marneffei; how it was run: as §2
Aspergillus fumigatus = experiment: Antifungal activity against Aspergillus fumigatus NCIM 902; assay type: functional; conditions: for MIC: Aspergillus fumigatus, NCIM 902
Aspergillus flavus = experiment: Antifungal activity against Aspergillus flavus NCIM 524; assay type: functional; conditions: for MIC: Aspergillus flavus, NCIM 524; how it was run: as §2
Staphylococcus aureus = experiment: Antibacterial activity against Staphylococcus aureus ATCC 25923; assay type: functional; conditions: for MIC: Staphylococcus aureus, ATCC 25923; how it was run: as §1

SMILES	MIC (Escherichia coli) [µg/mL]	MIC (Klebsiella pneumoniae) [µg/mL]	MIC (Trichophyton benhamiae) [µg/mL]	MIC (Pseudomonas aeruginosa) [µg/mL]	MIC (Talaromyces marneffei) [µg/mL]	MIC (Aspergillus fumigatus) [µg/mL]	MIC (Aspergillus flavus) [µg/mL]	MIC (Staphylococcus aureus) [µg/mL]	inhibition zone (IZ) (Escherichia coli) [mm]	inhibition zone (IZ) (Klebsiella pneumoniae) [mm]	inhibition zone (IZ) (Trichophyton benhamiae) [mm]	inhibition zone (IZ) (Pseudomonas aeruginosa) [mm]	inhibition zone (IZ) (Talaromyces marneffei) [mm]	inhibition zone (IZ) (Aspergillus fumigatus) [mm]	inhibition zone (IZ) (Aspergillus flavus) [mm]	inhibition zone (IZ) (Staphylococcus aureus) [mm]
CSc1ccc(OCc2nnc3sc(-c4ccccc4)nn23)cc1	6.25 (≈ 17.6 µM)	6.25 (≈ 17.6 µM)	6.25 (≈ 17.6 µM)	6.25 (≈ 17.6 µM)	6.25 (≈ 17.6 µM)	6.25 (≈ 17.6 µM)	6.25 (≈ 17.6 µM)	6.25 (≈ 17.6 µM)	16	16	16	16	16	16	16	16
CCSc1ccc(OCc2nnc3sc(-c4ccccc4Cl)nn23)cc1	25 (≈ 62 µM)	25 (≈ 62 µM)	25 (≈ 62 µM)	25 (≈ 62 µM)	25 (≈ 62 µM)	25 (≈ 62 µM)	25 (≈ 62 µM)	25 (≈ 62 µM)	<10	<10	<10	<10	<10	<10	<10	<10
CCSc1ccc(OCc2nnc3sc(-c4ccccc4N)nn23)cc1	25 (≈ 65.2 µM)	25 (≈ 65.2 µM)	25 (≈ 65.2 µM)	25 (≈ 65.2 µM)	25 (≈ 65.2 µM)	25 (≈ 65.2 µM)	25 (≈ 65.2 µM)	25 (≈ 65.2 µM)	<10	<10	<10	<10	<10	<10	<10	<10
CCSc1ccc(OCc2nnc3sc(-c4ccccc4O)nn23)cc1	25 (≈ 65 µM)	25 (≈ 65 µM)	25 (≈ 65 µM)	25 (≈ 65 µM)	25 (≈ 65 µM)	25 (≈ 65 µM)	25 (≈ 65 µM)	25 (≈ 65 µM)	<10	<10	<10	<10	<10	<10	<10	<10
CS(=O)(=O)c1ccc(OCc2nnc3sc(-c4cccc(Cl)c4Cl)nn23)cc1	6.25 (≈ 13.7 µM)	6.25 (≈ 13.7 µM)	6.25 (≈ 13.7 µM)	6.25 (≈ 13.7 µM)	6.25 (≈ 13.7 µM)	6.25 (≈ 13.7 µM)	6.25 (≈ 13.7 µM)	6.25 (≈ 13.7 µM)	16	16	16	16	16	16	16	16
CSc1ccc(OCc2nnc3n2N=C(c2ccc(Cl)cc2)CS3)cc1	6.25 (≈ 15.5 µM)	6.25 (≈ 15.5 µM)	6.25 (≈ 15.5 µM)	6.25 (≈ 15.5 µM)	6.25 (≈ 15.5 µM)	6.25 (≈ 15.5 µM)	6.25 (≈ 15.5 µM)	6.25 (≈ 15.5 µM)	16	16	16	16	16	16	16	16
CCSc1ccc(OCc2nnc3n2N=C(c2ccc(Cl)cc2)CS3)cc1	25 (≈ 60 µM)	25 (≈ 60 µM)	25 (≈ 60 µM)	25 (≈ 60 µM)	25 (≈ 60 µM)	25 (≈ 60 µM)	25 (≈ 60 µM)	25 (≈ 60 µM)	<10	<10	<10	<10	<10	<10	<10	<10
CS(=O)(=O)c1ccc(OCc2nnc3n2N=C(c2ccc(Cl)cc2)CS3)cc1	25 (≈ 57.5 µM)	25 (≈ 57.5 µM)	25 (≈ 57.5 µM)	25 (≈ 57.5 µM)	25 (≈ 57.5 µM)	25 (≈ 57.5 µM)	25 (≈ 57.5 µM)	25 (≈ 57.5 µM)	<10	<10	< 10	<10	<10	<10	<10	<10
CCSc1ccc(OCc2nnc3n2N=C(c2ccc(O)c(C(N)=O)c2)CS3)cc1	6.25 (≈ 14.2 µM)	6.25 (≈ 14.2 µM)	6.25 (≈ 14.2 µM)	6.25 (≈ 14.2 µM)	6.25 (≈ 14.2 µM)	6.25 (≈ 14.2 µM)	6.25 (≈ 14.2 µM)	6.25 (≈ 14.2 µM)	16	16	16	16	16	16	16	16
O=C(O)c1cn(C2CC2)c2cc(N3CCNCC3)c(F)cc2c1=O [CIPROFLOXACIN]		6.25 (≈ 18.9 µM)						1.56 (≈ 4.71 µM)	30	23		25				22

More lines, in order of falling MIC (Escherichia coli), values ahead:

MIC (Escherichia coli) [µg/mL]	MIC (Klebsiella pneumoniae) [µg/mL]	MIC (Trichophyton benhamiae) [µg/mL]	MIC (Pseudomonas aeruginosa) [µg/mL]	MIC (Talaromyces marneffei) [µg/mL]	MIC (Aspergillus fumigatus) [µg/mL]	MIC (Aspergillus flavus) [µg/mL]	MIC (Staphylococcus aureus) [µg/mL]	SMILES	inhibition zone (IZ) (Escherichia coli) [mm]	inhibition zone (IZ) (Klebsiella pneumoniae) [mm]	inhibition zone (IZ) (Trichophyton benhamiae) [mm]	inhibition zone (IZ) (Pseudomonas aeruginosa) [mm]	inhibition zone (IZ) (Talaromyces marneffei) [mm]	inhibition zone (IZ) (Aspergillus fumigatus) [mm]	inhibition zone (IZ) (Aspergillus flavus) [mm]	inhibition zone (IZ) (Staphylococcus aureus) [mm]
25 (≈ 62.7 µM)	25 (≈ 62.7 µM)	25 (≈ 62.7 µM)	25 (≈ 62.7 µM)	25 (≈ 62.7 µM)	25 (≈ 62.7 µM)	25 (≈ 62.7 µM)	25 (≈ 62.7 µM)	CCSc1ccc(OCc2nnc3sc(-c4ccc(OC)cc4)nn23)cc1	<10	<10	<10	<10	<10	<10	<10	<10
25 (≈ 58.5 µM)	25 (≈ 58.5 µM)	25 (≈ 58.5 µM)	25 (≈ 58.5 µM)	25 (≈ 58.5 µM)	25 (≈ 58.5 µM)	25 (≈ 58.5 µM)	25 (≈ 58.5 µM)	CSc1ccc(OCc2nnc3n2N=C(c2ccc(O)c(C(N)=O)c2)CS3)cc1	<10	<10	<10	<10	<10	<10	<10	<10
25 (≈ 55.4 µM)	25 (≈ 55.4 µM)	25 (≈ 55.4 µM)	25 (≈ 55.4 µM)	25 (≈ 55.4 µM)	25 (≈ 55.4 µM)	25 (≈ 55.4 µM)	25 (≈ 55.4 µM)	CCSc1ccc(OCc2nnc3n2N=C(c2ccc(Cl)cc2Cl)CS3)cc1	<10	<10	<10	<10	<10	<10	<10	<10
25 (≈ 57.2 µM)	25 (≈ 57.2 µM)	25 (≈ 57.2 µM)	25 (≈ 57.2 µM)	25 (≈ 57.2 µM)	25 (≈ 57.2 µM)	25 (≈ 57.2 µM)	25 (≈ 57.2 µM)	CCSc1ccc(OCc2nnc3sc(-c4cccc(Cl)c4Cl)nn23)cc1	<10	<10	<10	<10	<10	<10	<10	<10
25 (≈ 64.3 µM)	25 (≈ 64.3 µM)	25 (≈ 64.3 µM)	25 (≈ 64.3 µM)	25 (≈ 64.3 µM)	25 (≈ 64.3 µM)	25 (≈ 64.3 µM)	25 (≈ 64.3 µM)	CSc1ccc(OCc2nnc3sc(-c4ccccc4Cl)nn23)cc1	<10	<10	<10	<10	<10	<10	<10	<10
6.25 (≈ 14.3 µM)	6.25 (≈ 14.3 µM)	6.25 (≈ 14.3 µM)	6.25 (≈ 14.3 µM)	6.25 (≈ 14.3 µM)	6.25 (≈ 14.3 µM)	6.25 (≈ 14.3 µM)	6.25 (≈ 14.3 µM)	CSc1ccc(OCc2nnc3n2N=C(c2ccc(Cl)cc2Cl)CS3)cc1	16	16	16	16	16	16	16	16
6.25 (≈ 16.3 µM)	6.25 (≈ 16.3 µM)	25 (≈ 65.4 µM)	6.25 (≈ 16.3 µM)	6.25 (≈ 16.3 µM)	25 (≈ 65.4 µM)	25 (≈ 65.4 µM)	6.25 (≈ 16.3 µM)	CCSc1ccc(OCc2nnc3sc(-c4ccc(C)cc4)nn23)cc1	16	16	<10	16	16	<10	<10	16

Source: ChEMBL document CHEMBL1143805, “Synthesis and antimicrobial activities of some novel 1,2,4-triazolo[3,4-b]-1,3,4-thiadiazoles and 1,2,4-triazolo[3,4-b]-1,3,4-thiadiazines carrying thioalkyl and sulphonyl phenoxy moieties” (2007)
